{"data": "Measurements from different studies", "XDH": "Xanthine dehydrogenase/oxidase (XDH, Bos taurus, UniProt P80457)", "STAT5B SH2": "Signal transducer and activator of transcription 5B, SH2 (STAT5B, Homo sapiens, UniProt P51692)", "SIRT1": "NAD-dependent protein deacetylase sirtuin-1 (SIRT1, Homo sapiens, UniProt Q96EB6)", "SPHK2": "Sphingosine kinase 2 (SPHK2, Homo sapiens, UniProt Q9NRA0)", "SLC7A5": "Large neutral amino acids transporter small subunit 1 (SLC7A5, Homo sapiens, UniProt Q01650)", "note": "Lines come from different studies, so protocols differ."}
{"SMILES": "O=C1C=C(c2ccc(O)c(O)c2)CO1", "target": "XDH", "read-out": "enzyme activity", "mode": "inhibitor", "technique": "absorbance", "tested at": "200 µg/mL", "inhibition": "50%"}
{"SMILES": "CC(C)(C)C(=O)OCOP(=O)(Cc1ccccc1CP(=O)(OCOC(=O)C(C)(C)C)OCOC(=O)C(C)(C)C)OCOC(=O)C(C)(C)C", "target": "STAT5B SH2", "read-out": "ligand displacement", "technique": "FP", "tested at": "100 µM", "inhibition": "-1%"}
{"SMILES": "CCCCCC1CC(=O)c2cc(Br)cc(Br)c2O1 (stereo not drawn)", "target": "SIRT1", "read-out": "enzyme activity", "mode": "inhibitor", "technique": "fluorescence", "tested at": "200 µM", "inhibition": "0.6%"}
{"SMILES": "N=C(N)N1CCC[C@H]1c1nc(-c2ccc(CCC3CCCC3)c(C(F)(F)F)c2)no1", "target": "SPHK2", "read-out": "enzyme activity", "mode": "inhibitor", "technique": "radiometric", "tested at": "0.3 µM", "inhibition": "25%"}
{"SMILES": "CCCCCC1CC(O)c2cc(Cl)cc(Br)c2O1 (stereo not drawn)", "target": "SIRT1", "read-out": "enzyme activity", "mode": "inhibitor", "technique": "fluorescence", "tested at": "200 µM", "inhibition": "-5.5%"}
{"SMILES": "O=C(NC1CCC1)[C@H](Cc1c[nH]c2ccccc12)NC(=O)[C@H](CCCCNC(=S)NCCn1nn[nH]c1=O)NS(=O)(=O)c1cccc(F)c1", "target": "SIRT1", "read-out": "enzyme activity", "mode": "inhibitor", "tested at": "10 µM", "inhibition": "17%"}
{"SMILES": "N[C@@H](Cc1cccc(C(=O)Oc2ccccc2)c1)C(=O)O", "target": "SLC7A5", "read-out": "transporter uptake", "mode": "inhibitor", "technique": "radiometric", "tested at": "200 µM", "inhibition": "85%"}
{"SMILES": "Cn1c(CNC(=S)NCCCC[C@H](NS(=O)(=O)c2cccc(F)c2)C(=O)N[C@@H](Cc2c[nH]c3ccccc23)C(=O)NC2CCC2)n[nH]c1=S", "target": "SIRT1", "read-out": "enzyme activity", "mode": "inhibitor", "tested at": "30 µM", "inhibition": "89%"}
{"SMILES": "CCCCCC1CC(=O)c2cc(F)cc(F)c2O1 (stereo not drawn)", "target": "SIRT1", "read-out": "enzyme activity", "mode": "inhibitor", "technique": "fluorescence", "tested at": "200 µM", "inhibition": "0.4%"}
{"SMILES": "COc1cc(-c2cc(-c3ccc(N4CCNCC4)cc3)cnc2N)cc(OC)c1OC", "target": "Platelet-derived growth factor receptor alpha (PDGFRA, Homo sapiens, UniProt P16234, D842V)", "read-out": "enzyme activity", "mode": "inhibitor", "tested at": "1 µM", "inhibition": "90%"}
{"SMILES": "N[C@@H](Cc1cccc(OC(=O)c2ccccc2)c1)C(=O)O", "target": "SLC7A5", "read-out": "transporter uptake", "mode": "inhibitor", "technique": "radiometric", "tested at": "200 µM", "inhibition": "100%"}
{"SMILES": "[H]/N=C(\\N)N1CCC[C@H]1c1nc(-c2ccc(OCCC=Cc3ccc(C(F)(F)F)cc3)c(C(F)(F)F)c2)no1", "target": "SPHK2", "read-out": "enzyme activity", "mode": "inhibitor", "technique": "radiometric", "tested at": "0.3 µM", "inhibition": "68%"}
{"SMILES": "O=C(CSc1nc2nccnc2c(=O)n1CCc1ccccc1)Nc1nccs1", "target": "SPHK2", "read-out": "enzyme activity", "mode": "inhibitor", "tested at": "10 µM", "inhibition": "0%"}
{"SMILES": "O=C(O)Cc1ccccc1OP(=O)(O)O", "target": "STAT5B SH2", "read-out": "ligand displacement", "technique": "FP", "tested at": "100 µM", "inhibition": "39%"}
{"SMILES": "O=C(O)c1ccc(O)c(O)c1", "target": "XDH", "read-out": "enzyme activity", "mode": "inhibitor", "technique": "absorbance", "tested at": "200 µg/mL", "inhibition": "20.8%"}
{"SMILES": "O=C1CC(CCc2ccccc2)Oc2c(Br)cc(Cl)cc21 (stereo not drawn)", "target": "SIRT1", "read-out": "enzyme activity", "mode": "inhibitor", "technique": "fluorescence", "tested at": "200 µM", "inhibition": "6.9%"}
{"SMILES": "NC(CCCNC(=O)c1ccccc1)C(=O)O (stereo not drawn)", "target": "SLC7A5", "read-out": "transporter uptake", "mode": "inhibitor", "technique": "radiometric", "tested at": "200 µM", "inhibition": "54%"}
{"SMILES": "CCCCCC1CC(=O)c2cc(Cl)ccc2O1 (stereo not drawn)", "target": "SIRT1", "read-out": "enzyme activity", "mode": "inhibitor", "technique": "fluorescence", "tested at": "200 µM", "inhibition": "2.7%"}
{"SMILES": "Oc1ncnc2[nH]ncc12", "target": "XDH", "read-out": "enzyme activity", "mode": "inhibitor", "technique": "absorbance", "tested at": "25 µg/mL", "inhibition": "97%"}
{"SMILES": "CNC(=O)c1cc(Oc2ccc(NC(=O)Nc3ccc(Cl)c(C(F)(F)F)c3)cc2)ccn1", "target": "Platelet-derived growth factor receptor alpha (PDGFRA, Homo sapiens, UniProt P16234)", "read-out": "enzyme activity", "mode": "inhibitor", "tested at": "10 µM", "inhibition": "95%"}
{"SMILES": "CCCCCCCCCCCCNC(=S)NCCCC[C@H](NC(=O)OCc1ccccc1)C(=O)N[C@@H](C)C(=O)N[C@@H](CCCNC(=N)N)C(N)=O", "target": "SIRT1", "read-out": "enzyme activity", "mode": "inhibitor", "tested at": "1 µM", "inhibition": "61%"}
{"SMILES": "NC(COC(=O)c1ccccc1)C(=O)O (stereo not drawn)", "target": "SLC7A5", "read-out": "transporter uptake", "mode": "inhibitor", "technique": "radiometric", "tested at": "200 µM", "inhibition": "16%"}
{"SMILES": "O=C(O)c1ccc(O)cc1", "target": "XDH", "read-out": "enzyme activity", "mode": "inhibitor", "technique": "absorbance", "tested at": "100 µg/mL", "inhibition": "14.7%"}
{"SMILES": "CCCc1ccc(CCc2ccc(-c3noc([C@@H]4CCCN4C(=N)N)n3)cc2C(F)(F)F)cc1", "target": "SPHK2", "read-out": "enzyme activity", "mode": "inhibitor", "technique": "radiometric", "tested at": "0.3 µM", "inhibition": "65%"}
{"SMILES": "CCCCCCCCCCCCNC(=S)NCCCC[C@H](NC(=O)OCc1ccccc1)C(=O)N[C@@H](Cc1c[nH]c2ccccc12)C(=O)N[C@@H](CCCCNC(=N)N)C(N)=O", "target": "SIRT1", "read-out": "enzyme activity", "mode": "inhibitor", "tested at": "1 µM", "inhibition": "76%"}
{"SMILES": "CCCC=CCOc1ccc(-c2noc([C@@H]3CCCN3C(=N)N)n2)cc1C(F)(F)F", "target": "SPHK2", "read-out": "enzyme activity", "mode": "inhibitor", "technique": "radiometric", "tested at": "0.3 µM", "inhibition": "28%"}
{"SMILES": "Cc1ccc(S(=O)(=O)n2cc(CCC3CC(=O)c4cc(Cl)cc(Br)c4O3)c3ccccc32)cc1 (stereo not drawn)", "target": "SIRT1", "read-out": "enzyme activity", "mode": "inhibitor", "technique": "fluorescence", "tested at": "200 µM", "inhibition": "23%"}
{"SMILES": "CCCCCCCCCCCCNC(=O)NCCCC[C@H](NS(C)(=O)=O)C(=O)N[C@H](C)C(=O)N[C@@H](CCCNC(=N)N)C(N)=O", "target": "SIRT1", "read-out": "enzyme activity", "mode": "inhibitor", "tested at": "10 µM", "inhibition": "38%"}
{"SMILES": "[H]/N=C(/N)N1CCC[C@H]1c1nc(-c2ccc(OCCC=CCCC)c(C(F)(F)F)c2)no1", "target": "SPHK2", "read-out": "enzyme activity", "mode": "inhibitor", "technique": "radiometric", "tested at": "0.3 µM", "inhibition": "56%"}
{"SMILES": "CCOCCOCCOCCNC(=S)NCCCC[C@H](NS(C)(=O)=O)C(=O)N[C@H](C)C(=O)N[C@@H](CCCNC(=N)N)C(N)=O", "target": "SIRT1", "read-out": "enzyme activity", "mode": "inhibitor", "tested at": "100 µM", "inhibition": "16%"}
{"SMILES": "OCCc1ccc(O)c(O)c1", "target": "XDH", "read-out": "enzyme activity", "mode": "inhibitor", "technique": "absorbance", "tested at": "100 µg/mL", "inhibition": "7.3%"}
{"SMILES": "N=C(N)N1CCC[C@H]1c1nc(-c2ccc(CCC3CCCCC3)c(C(F)(F)F)c2)no1", "target": "SPHK2", "read-out": "enzyme activity", "mode": "inhibitor", "technique": "radiometric", "tested at": "0.3 µM", "inhibition": "71%"}
{"SMILES": "Ic1cccc2cnccc12", "target": "Alpha-1B adrenergic receptor (Adra1b, Rattus norvegicus, UniProt P15823)", "read-out": "ligand displacement", "technique": "radioligand", "tested at": "10 µM", "inhibition": "7%"}
{"SMILES": "CCCCCCCCCCCCCC(=O)NCCCC[C@H](NS(C)(=O)=O)C(=O)N[C@H](C)C(=O)N[C@@H](CCCNC(=N)N)C(N)=O", "target": "SIRT1", "read-out": "enzyme activity", "mode": "inhibitor", "tested at": "10 µM", "inhibition": "23%"}
{"SMILES": "O=Cc1c[nH]c2ccccc12", "target": "XDH", "read-out": "enzyme activity", "mode": "inhibitor", "technique": "absorbance", "tested at": "100 µg/mL", "inhibition": "8.1%"}
{"SMILES": "CC(C)(C)c1ccc(CCc2ccc(-c3noc([C@@H]4CCCN4C(=N)N)n3)cc2C(F)(F)F)cc1", "target": "SPHK2", "read-out": "enzyme activity", "mode": "inhibitor", "technique": "radiometric", "tested at": "0.3 µM", "inhibition": "71%"}
{"SMILES": "CS(=O)(=O)Nc1cccc(-c2csc(NC(=O)CSc3nc4nccnc4c(=O)n3CCc3ccccc3)n2)c1", "target": "SPHK2", "read-out": "enzyme activity", "mode": "inhibitor", "tested at": "10 µM", "inhibition": "-12%"}
{"SMILES": "CCCCCC1CC(=O)c2cc(C)cc(C)c2O1 (stereo not drawn)", "target": "SIRT1", "read-out": "enzyme activity", "mode": "inhibitor", "technique": "fluorescence", "tested at": "200 µM", "inhibition": "3.2%"}
{"SMILES": "N[C@@H](CO)C(=O)O", "target": "SLC7A5", "read-out": "transporter uptake", "mode": "inhibitor", "technique": "radiometric", "tested at": "200 µM", "inhibition": "-1%"}
{"SMILES": "CCCCCCCCCCCCNC(=S)NCCCC[C@H](NC(=O)OCc1ccccc1)C(=O)N[C@@H](CCCCN)C(=O)N[C@@H](CCCNC(=N)N)C(N)=O", "target": "SIRT1", "read-out": "enzyme activity", "mode": "inhibitor", "tested at": "1 µM", "inhibition": "25%"}
{"SMILES": "O=C(CO)c1ccc(O)c(O)c1", "target": "XDH", "read-out": "enzyme activity", "mode": "inhibitor", "technique": "absorbance", "tested at": "100 µg/mL", "inhibition": "20%"}
{"SMILES": "CCCCCCCCCCCCNC(=S)NCCCC[C@H](NC(=O)C1CCCCC1)C(=O)N[C@H](C)C(=O)N[C@@H](CCCNC(=N)N)C(N)=O", "target": "SIRT1", "read-out": "enzyme activity", "mode": "inhibitor", "tested at": "1 µM", "inhibition": "44%"}
{"SMILES": "O=c1cc(-c2ccccc2)oc2c(Br)cc(Cl)cc12", "target": "SIRT1", "read-out": "enzyme activity", "mode": "inhibitor", "technique": "fluorescence", "tested at": "200 µM", "inhibition": "3.1%"}
{"SMILES": "CCCCCCCCCCCCNC(=S)NCCCC[C@H](NC(=O)OCc1ccccc1)C(=O)N[C@@H](Cc1c[nH]c2ccccc12)C(=O)N[C@@H](CC(N)=O)C(N)=O", "target": "SIRT1", "read-out": "enzyme activity", "mode": "inhibitor", "tested at": "10 µM", "inhibition": "29%"}
{"SMILES": "N=C(N)N1CCC[C@H]1c1nc(-c2ccc(CCc3ccc(C(F)(F)F)cc3)c(C(F)(F)F)c2)no1", "target": "SPHK2", "read-out": "enzyme activity", "mode": "inhibitor", "technique": "radiometric", "tested at": "0.3 µM", "inhibition": "59%"}
{"SMILES": "OCCc1ccc(O)cc1", "target": "XDH", "read-out": "enzyme activity", "mode": "inhibitor", "technique": "absorbance", "tested at": "200 µg/mL", "inhibition": "21.2%"}
{"SMILES": "CC(C)CCn1c(SCC(=O)Nc2ccccc2C(F)(F)F)nc2nccnc2c1=O", "target": "SPHK2", "read-out": "enzyme activity", "mode": "inhibitor", "tested at": "10 µM", "inhibition": "< 20%"}
{"SMILES": "O=C(NC1CCC1)[C@H](Cc1c[nH]c2ccccc12)NC(=O)[C@H](CCCCNC(=S)NCCc1nnn[nH]1)NS(=O)(=O)c1cccc(F)c1", "target": "SIRT1", "read-out": "enzyme activity", "mode": "inhibitor", "tested at": "1 µM", "inhibition": "7%"}
